From ChEMBL document CHEMBL5236545, “Discovery of Potent and Brain-Penetrant Tau Tubulin Kinase 1 (TTBK1) Inhibitors that Lower Tau Phosphorylation In Vivo” (J Med Chem, 2021)
Values after ≈ are worked out from the molar mass of the structure shown.

How the values were obtained:
[1] = Intrinsic clearance in human liver microsomes at 1 uM incubated upto 40 mins; type: ADME, Microsome; conditions: read-out: CLH
[2] = Intrinsic clearance in rat liver microsomes at 1 uM incubated upto 40 mins; type: ADME, Microsome; conditions: read-out: CLH
[3] = Stability of the compound at pH 7.4 by UHPLC-MS/MS analysis; type: physicochemical; conditions: buffer
[4] = Dissociation constant, pKa of compound; type: physicochemical
[5] = Solubility of compound; type: physicochemical
[6] = Unbound brain-to-plasma concentration ratio in rat at 1 mg/kg,iv administered for 4 hrs; type: ADME, organism-based; conditions: brain and plasma (unbound), read-out: K(p,uu,brain)
[7] = Clearance in rat at 1 mg/kg,iv administered for 4 hrs; type: ADME, organism-based; conditions: in vivo
[8] = Volume of distribution at steady state in rat at 1 mg/kg,iv administered for 4 hrs; type: ADME, organism-based; conditions: in vivo, read-out: Vdss
[9] = Half life in rat at 1 mg/kg,iv administered for 4 hrs; type: ADME, organism-based; conditions: in vivo
[10] = Clearance in mouse at 1 mg/kg,iv administered for 4 hrs; type: ADME, organism-based; conditions: in vivo
[11] = Volume of distribution at steady state in mouse at 1 mg/kg,iv administered for 4 hrs; type: ADME, organism-based; conditions: in vivo, read-out: Vdss
[12] = Half life in mouse at 1 mg/kg,iv administered for 4 hrs; type: ADME, organism-based; conditions: in vivo
[13] = Drug concentration in rat brain at 80 mg/kg,ip administered for 24 hr by LC-MS/MS analysis; type: ADME, organism-based; conditions: in vivo
In short: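 Post-natal day 10 rats given 80 mg/kg I.P.; groups sacrificed 0.5−24 h after dosing. Cortical samples from each hemisphere taken for brain drug concentration and tau phosphorylation.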

SMILES	CLint scaled at 1 µM [1]	CLint scaled at 1 µM [2]	Stability [3]	other results
CN1CCC[C@@H](c2cn(-c3ccnc(N)n3)c3cc(C#CC(C)(C)O)ncc23)C1	< 0.3 L/h/kg	< 0.66 L/h/kg	99.3%	–
CC(C)(O)C#Cc1cc2c(cn1)CCN2c1ccnc(N)n1	< 0.3 L/h/kg	1.44 L/h/kg	82.7%	pKa [4]: 7.4
CC[C@](C)(O)C#Cc1cc2c(cn1)cnn2-c1ccnc(N)n1	< 0.3 L/h/kg	2.16 L/h/kg	99.9%	solubility [5]: 0.046 mg/mL (≈ 149 µM); Kp uu at 4 h [6]: 0.08; clearance [7]: 1.02 L/h/kg; Vd [8]: 2.48 L/kg; half-life [9]: 4.3 h
CC(C)(O)C#Cc1cc2c(cn1)c(C1CCOCC1)cn2-c1ccnc(N)n1	0.36 L/h/kg	2.28 L/h/kg	–	–
CC[C@](C)(O)C#Cc1cc2c(ccn2-c2cc(OC)nc(N)n2)cn1	0.96 L/h/kg	13.1 L/h/kg	–	solubility [5]: 0.045 mg/mL (≈ 133 µM); Kp uu at 4 h [6]: 0.32; clearance [7]: 3.72 L/h/kg; clearance [10]: 4.02 L/h/kg; Vd [8]: 4.87 L/kg; half-life [9]: 3.6 h; Vd [11]: 0.474 L/kg; half-life [12]: 6 min; Drug uptake [13]: Not Active
Cn1nc(-c2ccnc(N)n2)c2cc(C#CC(C)(C)O)ccc21	–	–	100%	–

Further lines, with some results ahead:

CLint scaled at 1 µM [1]	CLint scaled at 1 µM [2]	Stability [3]	SMILES	other results
0.6 L/h/kg	22.4 L/h/kg	–	CC(C)(O)C#Cc1cc2c(cn1)c(C1CC1)cn2-c1ccnc(N)n1	–
1.26 L/h/kg	4.14 L/h/kg	100%	CC(C)(O)C#Cc1cc2c(ccn2-c2ccnc(N)n2)cc1F	–
< 0.3 L/h/kg	1.62 L/h/kg	–	CC(C)(O)C#Cc1cc2c(cn1)cnn2-c1ccnc(N)n1	pKa [4]: 4.9
1.86 L/h/kg	3.36 L/h/kg	–	COc1cc2ccn(-c3ccnc(N)n3)c2cc1C#CC(C)(C)O	–
1.14 L/h/kg	2.52 L/h/kg	–	CC(C)(O)C#Cc1cc2c(ccn2-c2ccnc(N)n2)cn1	pKa [4]: 5.7
0.66 L/h/kg	9.3 L/h/kg	99.7%	CC[C@](C)(O)C#Cc1cc2c(ccn2-c2ccnc(N)n2)cn1	solubility [5]: 0.044 mg/mL (≈ 143 µM); Kp uu at 4 h [6]: 0.1; clearance [7]: 3.84 L/h/kg; Vd [8]: 2.17 L/kg; half-life [9]: 3.6 h
0.6 L/h/kg	3.72 L/h/kg	–	COc1nc(C#CC(C)(C)O)cc2c1ccn2-c1ccnc(N)n1	–
< 0.3 L/h/kg	2.52 L/h/kg	–	CC(C)(O)C#Cc1cc2c(ccn2-c2ccnc(N)n2)c(N2CCOCC2)n1	–
